Values after ≈ are worked out from the molar mass of the structure shown.
Assays:
Type in all cases: functional
Staphylococcus aureus [1] = assay: Antibacterial activity against methicillin-resistant Staphylococcus aureus C19 measured after overnight incubation by broth double-dilution method
How it was run: (§1)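 MIC by broth double-dilution in liquid Mueller-Hinton medium. Values are reported in µg/mL.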

Staphylococcus aureus [2] = assay: Antibacterial activity against methicillin-resistant Staphylococcus aureus 1 measured after overnight incubation by broth double-dilution method; how it was run: as §1
Staphylococcus aureus [3] = assay: Antibacterial activity against methicillin-sensitive Staphylococcus aureus ATCC 25923 measured after overnight incubation by broth double-dilution method; how it was run: as §1
Staphylococcus aureus [4] = assay: Antibacterial activity against methicillin-resistant Staphylococcus aureus USA600 measured after overnight incubation by broth double-dilution method; how it was run: as §1
Staphylococcus aureus [5] = assay: Antibacterial activity against methicillin-resistant Staphylococcus aureus G6 measured after overnight incubation by broth double-dilution method; how it was run: as §1
Staphylococcus aureus [6] = assay: Antibacterial activity against methicillin-sensitive Staphylococcus aureus ATCC 6538 measured after overnight incubation by broth double-dilution method; how it was run: as §1
Enterococcus faecalis [7] = assay: Antibacterial activity against Enterococcus faecalis ATCC 29212 measured after overnight incubation by broth double-dilution method
How it was run: (§2)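 MIC by broth double-dilution in Mueller-Hinton medium. Re-testing at the time-kill inoculum used 1×10^6 CFU/mL.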

Staphylococcus aureus [8] = assay: Antibacterial activity against methicillin-resistant Staphylococcus aureus BRS3 measured after overnight incubation by broth double-dilution method; how it was run: as §1
Staphylococcus aureus [9] = assay: Antibacterial activity against methicillin-resistant Staphylococcus aureus USA200 measured after overnight incubation by broth double-dilution method; how it was run: as §1
Staphylococcus aureus [10] = assay: Antibacterial activity against methicillin-resistant Staphylococcus aureus NRS77 measured after overnight incubation by broth double-dilution method; how it was run: as §1
[11] = test system: Staphylococcus epidermidis; assay: Antibacterial activity against Staphylococcus epidermidis ATCC 35984 measured after overnight incubation by broth double-dilution method; settings: RP62A; how it was run: as §2
Staphylococcus aureus [12] = assay: Antibacterial activity against methicillin-resistant Staphylococcus aureus G1 measured after overnight incubation by broth double-dilution method; how it was run: as §1
Staphylococcus aureus [13] = assay: Antibacterial activity against methicillin-resistant Staphylococcus aureus C2 measured after overnight incubation by broth double-dilution method; how it was run: as §1
Staphylococcus aureus [14] = assay: Antibacterial activity against methicillin-resistant Staphylococcus aureus NRS51 measured after overnight incubation by broth double-dilution method; how it was run: as §1
Enterococcus = assay: Antibacterial activity against Vancomycin-resistant Enterococcus measured after overnight incubation by broth double-dilution method; how it was run: as §1
Staphylococcus aureus [15] = assay: Antibacterial activity against methicillin-resistant Staphylococcus aureus USA100 measured after overnight incubation by broth double-dilution method; how it was run: as §1
Enterococcus faecium = assay: Antibacterial activity against Enterococcus faecium BM4105-RF measured after overnight incubation by broth double-dilution method; how it was run: as §1
Staphylococcus aureus [16] = assay: Antibacterial activity against methicillin-resistant Staphylococcus aureus G14 measured after overnight incubation by broth double-dilution method; how it was run: as §1
Staphylococcus aureus [17] = assay: Antibacterial activity against methicillin-resistant Staphylococcus aureus S14 measured after overnight incubation by broth double-dilution method; how it was run: as §1
[18] = test system: Mycolicibacterium smegmatis; assay: Antibacterial activity against Mycobacterium smegmatis MC2-155 measured after overnight incubation by broth double-dilution method; settings: str. MC2 155; how it was run: as §1
Staphylococcus aureus [19] = assay: Antibacterial activity against methicillin-resistant Staphylococcus aureus C7 measured after overnight incubation by broth double-dilution method; how it was run: as §1
Staphylococcus aureus [20] = assay: Antibacterial activity against methicillin-resistant Staphylococcus aureus ATCC 33591 measured after overnight incubation by broth double-dilution method; how it was run: as §1
Staphylococcus aureus [21] = assay: Antibacterial activity against methicillin-resistant Staphylococcus aureus USA300 measured after overnight incubation by broth double-dilution method; how it was run: as §1
Staphylococcus aureus [22] = assay: Antibacterial activity against methicillin-resistant Staphylococcus aureus C14 measured after overnight incubation by broth double-dilution method; how it was run: as §1
Staphylococcus aureus [23] = assay: Antibacterial activity against methicillin-resistant Staphylococcus aureus 2 measured after overnight incubation by broth double-dilution method; how it was run: as §1
Listeria monocytogenes = assay: Antibacterial activity against Listeria monocytogenes ATCC 19115 measured after overnight incubation by broth double-dilution method; how it was run: as §2
Enterococcus faecalis [24] = assay: Antibacterial activity against Enterococcus faecalis ATCC 49533 measured after overnight incubation by broth double-dilution method; how it was run: as §2
Staphylococcus aureus [25] = assay: Antibacterial activity against methicillin-sensitive Staphylococcus aureus ATCC 29213 measured after overnight incubation by broth double-dilution method; how it was run: as §1
Staphylococcus aureus [26] = assay: Antibacterial activity against methicillin-resistant Staphylococcus aureus S24 measured after overnight incubation by broth double-dilution method; how it was run: as §1
Staphylococcus aureus [27] = assay: Antibacterial activity against methicillin-resistant Staphylococcus aureus C16 measured after overnight incubation by broth double-dilution method; how it was run: as §1
Staphylococcus aureus [28] = assay: Antibacterial activity against methicillin-resistant Staphylococcus aureus C1 measured after overnight incubation by broth double-dilution method; how it was run: as §1
Staphylococcus aureus [29] = assay: Antibacterial activity against methicillin-resistant Staphylococcus aureus NRS4 measured after overnight incubation by broth double-dilution method; how it was run: as §1
Staphylococcus aureus [30] = assay: Antibacterial activity against methicillin-resistant Staphylococcus aureus S22 measured after overnight incubation by broth double-dilution method; how it was run: as §1
Staphylococcus aureus [31] = assay: Antibacterial activity against methicillin-resistant Staphylococcus aureus G12 measured after overnight incubation by broth double-dilution method; how it was run: as §1
Staphylococcus aureus [32] = assay: Antibacterial activity against methicillin-resistant Staphylococcus aureus S17 measured after overnight incubation by broth double-dilution method; how it was run: as §1

| SMILES | MIC (Staphylococcus aureus [1]) [µg/mL] | MIC (Staphylococcus aureus [2]) [µg/mL] | MIC (Staphylococcus aureus [3]) [µg/mL] | MIC (Staphylococcus aureus [4]) [µg/mL] | MIC (Staphylococcus aureus [5]) [µg/mL] | MIC (Staphylococcus aureus [6]) [µg/mL] | MIC (Enterococcus faecalis [7]) [µg/mL] | MIC (Staphylococcus aureus [8]) [µg/mL] | MIC (Staphylococcus aureus [9]) [µg/mL] | MIC (Staphylococcus aureus [10]) [µg/mL] | MIC [11] [µg/mL] | MIC (Staphylococcus aureus [12]) [µg/mL] | MIC (Staphylococcus aureus [13]) [µg/mL] | MIC (Staphylococcus aureus [14]) [µg/mL] | MIC (Enterococcus) [µg/mL] | MIC (Staphylococcus aureus [15]) [µg/mL] | MIC (Enterococcus faecium) [µg/mL] | MIC (Staphylococcus aureus [16]) [µg/mL] | MIC (Staphylococcus aureus [17]) [µg/mL] | MIC [18] [µg/mL] | other results |
| --- | --- | --- | --- | --- | --- | --- | --- | --- | --- | --- | --- | --- | --- | --- | --- | --- | --- | --- | --- | --- | --- |
| O=c1c2ccccc2sn1-c1ccc(Cl)cc1 | 1 (≈ 3.82 µM) | 1 (≈ 3.82 µM) | 2 (≈ 7.64 µM) | 2 (≈ 7.64 µM) | 2 (≈ 7.64 µM) | 3.9 (≈ 14.9 µM) | 62.5 (≈ 239 µM) | 3.9 (≈ 14.9 µM) | 2 (≈ 7.64 µM) | 3.9 (≈ 14.9 µM) | 1 (≈ 3.82 µM) | 2 (≈ 7.64 µM) | 1 (≈ 3.82 µM) | 3.9 (≈ 14.9 µM) | 0.5 (≈ 1.91 µM) | 2 (≈ 7.64 µM) | 31.3 (≈ 120 µM) | 1 (≈ 3.82 µM) | ≤ 0.25 | 3.9 (≈ 14.9 µM) | MIC (Staphylococcus aureus [19]): 1 µg/mL (≈ 3.82 µM); MIC (Staphylococcus aureus [20]): 1 µg/mL (≈ 3.82 µM); MIC (Staphylococcus aureus [21]): 3.9 µg/mL (≈ 14.9 µM); MIC (Staphylococcus aureus [22]): 3.9 µg/mL (≈ 14.9 µM); MIC (Staphylococcus aureus [23]): 1 µg/mL (≈ 3.82 µM); MIC (Listeria monocytogenes): 1 µg/mL (≈ 3.82 µM); MIC (Enterococcus faecalis [24]): > 125 µg/mL; MIC (Staphylococcus aureus [25]): 2 µg/mL (≈ 7.64 µM); MIC (Staphylococcus aureus [26]): 1 µg/mL (≈ 3.82 µM); MIC (Staphylococcus aureus [27]): 3.9 µg/mL (≈ 14.9 µM); MIC (Staphylococcus aureus [28]): 2 µg/mL (≈ 7.64 µM); MIC (Staphylococcus aureus [29]): 3.9 µg/mL (≈ 14.9 µM); MIC (Staphylococcus aureus [30]): 2 µg/mL (≈ 7.64 µM); MIC (Staphylococcus aureus [31]): 2 µg/mL (≈ 7.64 µM); MIC (Staphylococcus aureus [32]): 1 µg/mL (≈ 3.82 µM) |
| O=c1c2ccccc2[s+]([O-])n1C1CCCCCCC1 (stereo not given) | > 125 | > 125 | > 125 | > 125 | > 125 | > 125 | > 125 | > 125 | > 125 | > 125 | > 125 | > 125 | > 125 | > 125 | > 125 | > 125 | > 125 | > 125 | > 125 | > 125 | MIC (Staphylococcus aureus [19]): > 125 µg/mL; MIC (Staphylococcus aureus [20]): > 125 µg/mL; MIC (Staphylococcus aureus [21]): > 125 µg/mL; MIC (Staphylococcus aureus [22]): > 125 µg/mL; MIC (Staphylococcus aureus [23]): > 125 µg/mL; MIC (Listeria monocytogenes): > 125 µg/mL; MIC (Enterococcus faecalis [24]): > 125 µg/mL; MIC (Staphylococcus aureus [25]): > 125 µg/mL; MIC (Staphylococcus aureus [26]): 125 µg/mL (≈ 451 µM); MIC (Staphylococcus aureus [27]): > 125 µg/mL; MIC (Staphylococcus aureus [28]): > 125 µg/mL; MIC (Staphylococcus aureus [29]): > 125 µg/mL; MIC (Staphylococcus aureus [30]): > 125 µg/mL; MIC (Staphylococcus aureus [31]): > 125 µg/mL; MIC (Staphylococcus aureus [32]): > 125 µg/mL |

Source: ChEMBL document CHEMBL3864121, “Development of ebsulfur analogues as potent antibacterials against methicillin-resistant Staphylococcus aureus” (Bioorg Med Chem, 2016)
